Test results: ChEMBL document CHEMBL1142406, “2-Heteroarylimino-5-benzylidene-4-thiazolidinones analogues of 2-thiazolylimino-5-benzylidene-4-thiazolidinones with antimicrobial activity: synthesis and structure-activity relationship” (2008)
≈ marks a conversion by molar mass, not a printed value. Calls of active or inactive are those of the source. The calls are words filed in the database; no cut-off is given here.

Tests used:
Bacillus subtilis = experiment: Antimicrobial activity against Bacillus subtilis ATCC 6633 by broth dilution technique; type: functional
In short: (§1)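 Broth dilution in Mueller Hinton Broth. Compounds are dissolved in DMSO (never above 1% v/v final) and serially diluted. MIC is the lowest concentration giving complete growth inhibition.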

Staphylococcus aureus [1] = experiment: Antimicrobial activity against Staphylococcus aureus ATCC 25923 by broth dilution technique; type: functional; in short: as §1
Streptococcus agalactiae = experiment: Antimicrobial activity against Streptococcus agalactiae by broth dilution technique; type: functional; in short: as §1
[2] = system: Staphylococcus haemolyticus; experiment: Antimicrobial activity against Staphylococcus haemolyticus by broth dilution technique; type: functional; in short: as §1
Aspergillus niger = experiment: Antimicrobial activity against Aspergillus niger ATCC 6275 upto 100 ug/ml by broth dilution technique; type: functional, organism-based
In short: (§2)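 Fungi are tested by Sabouraud Liquid Medium dilution. Compounds are in DMSO, with DMSO at most 1% v/v final. Inoculum is 1×10³ fungi/mL, incubated 48 h at 30 °C. MIC is the lowest concentration completely inhibiting growth. For MFC, 100 µL of clear mixtures is subcultured into 1 mL fresh medium and read after 48 h at 30 °C.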

Enterococcus faecium = experiment: Antimicrobial activity against Streptococcus faecium by broth dilution technique; type: functional; in short: as §1
[3] = system: Staphylococcus epidermidis; experiment: Antimicrobial activity against Staphylococcus epidermidis ATCC 12228 by broth dilution technique
Haemophilus influenzae = experiment: Antimicrobial activity against Haemophilus influenzae by broth dilution technique; type: functional
In short: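 Haemophilus Test Medium broth dilution. Compounds in DMSO are added to final dilutions, with DMSO at most 1% v/v. MIC is the lowest concentration completely inhibiting growth.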

Candida tropicalis = experiment: Antimicrobial activity against Candida tropicalis ATCC 1369 upto 100 ug/ml by broth dilution technique; type: functional, organism-based; in short: as §2
Bacillus thuringiensis = experiment: Antimicrobial activity against Bacillus thuringiensis var. kurstaki BGSC 4D1 by broth dilution technique; type: functional; details: serovar kurstaki; in short: as §1
Streptococcus pyogenes = experiment: Antimicrobial activity against Streptococcus pyogenes by broth dilution technique; type: functional
In short: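 Tryptose Phosphate Broth dilution. Compounds are dissolved in DMSO, with DMSO at most 1% v/v final. MIC is taken as the lowest concentration with complete growth inhibition.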

Escherichia coli = experiment: Antimicrobial activity against Escherichia coli SPA27 upto 100 ug/ml by broth dilution technique; type: functional, organism-based; in short: as §1
Micrococcus luteus = experiment: Antimicrobial activity against Sarcina lutea by broth dilution technique; type: functional; in short: as §1
[4] = system: Staphylococcus epidermidis; experiment: Antimicrobial activity against penicillin-resistant Staphylococcus epidermidis by broth dilution technique; type: functional
In short: (§3)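 Broth dilution in Mueller Hinton Broth with compounds predissolved in DMSO (at most 1% v/v). Final concentrations ranged from 100 to 0.0015, and the inoculum was 5.10⁴ bacteria/mL. Plates were incubated at 37 °C for 24 h. MIC was taken as the lowest concentration giving complete growth inhibition.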

Staphylococcus aureus [5] = experiment: Antimicrobial activity against penicillin-resistant Staphylococcus aureus by broth dilution technique; type: functional; in short: as §3
Enterococcus faecalis = experiment: Antimicrobial activity against Streptococcus faecalis by broth dilution technique; type: functional; in short: as §1
Saccharomyces cerevisiae = experiment: Antimicrobial activity against Saccharomyces cerevisiae ATCC 9763 upto 100 ug/ml by broth dilution technique; type: functional, organism-based; in short: as §2
Priestia megaterium = experiment: Antimicrobial activity against Bacillus megaterium by broth dilution technique; type: functional; in short: as §1

SMILES | MIC (Bacillus subtilis) [µg/mL] | MIC (Staphylococcus aureus [1]) [µg/mL] | MIC (Streptococcus agalactiae) [µg/mL] | MIC [2] [µg/mL] | Activity (Aspergillus niger) | MIC (Enterococcus faecium) [µg/mL] | MIC [3] [µg/mL] | MIC (Haemophilus influenzae) [µg/mL] | Activity (Candida tropicalis) | MIC (Bacillus thuringiensis) [µg/mL] | MIC (Streptococcus pyogenes) [µg/mL] | Activity (Escherichia coli) | MIC (Micrococcus luteus) [µg/mL] | MIC [4] [µg/mL] | MIC (Staphylococcus aureus [5]) [µg/mL] | MIC (Enterococcus faecalis) [µg/mL] | Activity (Saccharomyces cerevisiae) | MIC (Priestia megaterium) [µg/mL]
O=C1N/C(=N\c2nccs2)S/C1=C\c1ccccc1[N+](=O)[O-] | 6 (≈ 18.1 µM) | 6 (≈ 18.1 µM) | 12 (≈ 36.1 µM) | 12 (≈ 36.1 µM) | inactive | 25 (≈ 75.2 µM) | 12 (≈ 36.1 µM) | 0.7 (≈ 2.11 µM) | inactive | 6 (≈ 18.1 µM) | 25 (≈ 75.2 µM) | inactive | 12 (≈ 36.1 µM) | 25 (≈ 75.2 µM) | 3 (≈ 9.03 µM) | 50 (≈ 150 µM) | inactive | 3 (≈ 9.03 µM)
O=C1N/C(=N\c2nc3ccccc3s2)S/C1=C\c1ccccc1[N+](=O)[O-] | > 100 | > 100 | – | – | inactive | – | – | > 100 | inactive | – | – | inactive | – | – | – | – | inactive | –
O=C1N/C(=N/c2nsc3ccccc23)S/C1=C\c1cccc([N+](=O)[O-])c1 | > 100 | > 100 | > 100 | > 100 | inactive | > 100 | > 100 | 3 (≈ 7.84 µM) | inactive | 1.5 (≈ 3.92 µM) | > 100 | inactive | > 100 | > 100 | > 100 | > 100 | inactive | 0.7 (≈ 1.83 µM)
O=C1N/C(=N\c2nccs2)S/C1=C\c1ccccc1 | 0.7 (≈ 2.44 µM) | 3 (≈ 10.4 µM) | 3 (≈ 10.4 µM) | 6 (≈ 20.9 µM) | inactive | 25 (≈ 87 µM) | 6 (≈ 20.9 µM) | 0.7 (≈ 2.44 µM) | inactive | 3 (≈ 10.4 µM) | > 100 | inactive | 3 (≈ 10.4 µM) | 50 (≈ 174 µM) | 25 (≈ 87 µM) | 25 (≈ 87 µM) | inactive | 0.7 (≈ 2.44 µM)
O=C1N/C(=N\c2nc3ccccc3s2)S/C1=C\c1ccc(Cl)cc1 | 12 (≈ 32.3 µM) | > 100 | > 100 | 100 (≈ 269 µM) | inactive | > 100 | 12 (≈ 32.3 µM) | > 100 | inactive | 6 (≈ 16.1 µM) | > 100 | inactive | 12 (≈ 32.3 µM) | 12 (≈ 32.3 µM) | > 100 | 100 (≈ 269 µM) | inactive | 12 (≈ 32.3 µM)
O=C1N/C(=N\c2nccs2)S/C1=C\c1ccc([N+](=O)[O-])cc1 | 1.5 (≈ 4.51 µM) | 3 (≈ 9.03 µM) | 1.5 (≈ 4.51 µM) | 6 (≈ 18.1 µM) | inactive | > 100 | 6 (≈ 18.1 µM) | 0.3 (≈ 0.903 µM) | inactive | 1.5 (≈ 4.51 µM) | > 100 | inactive | 3 (≈ 9.03 µM) | 6 (≈ 18.1 µM) | 1.5 (≈ 4.51 µM) | > 100 | inactive | 0.7 (≈ 2.11 µM)
CC1(C)S[C@@H]2[C@H](NC(=O)[C@H](N)c3ccccc3)C(=O)N2[C@H]1C(=O)O [AMPICILLIN] | 0.007 (≈ 0.02 µM) | 0.07 (≈ 0.2 µM) | 0.03 (≈ 0.0859 µM) | 0.03 (≈ 0.0859 µM) | inactive | 100 (≈ 286 µM) | 3 (≈ 8.59 µM) | 0.07 (≈ 0.2 µM) | inactive | 50 (≈ 143 µM) | 0.007 (≈ 0.02 µM) | inactive | 0.0015 (≈ 0.00429 µM) | 25 (≈ 71.5 µM) | 25 (≈ 71.5 µM) | 0.7 (≈ 2 µM) | inactive | 0.07 (≈ 0.2 µM)
COc1ccc(/C=C2\S/C(=N/c3nccs3)NC2=O)cc1 | 1.5 (≈ 4.73 µM) | 12 (≈ 37.8 µM) | 3 (≈ 9.45 µM) | 12 (≈ 37.8 µM) | inactive | > 100 | 6 (≈ 18.9 µM) | 0.3 (≈ 0.945 µM) | inactive | 3 (≈ 9.45 µM) | 12 (≈ 37.8 µM) | inactive | 6 (≈ 18.9 µM) | 12 (≈ 37.8 µM) | 3 (≈ 9.45 µM) | > 100 | inactive | 1.5 (≈ 4.73 µM)
O=C1N/C(=N/c2nsc3ccccc23)S/C1=C\c1ccccc1[N+](=O)[O-] | > 100 | 3 (≈ 7.84 µM) | > 100 | > 100 | inactive | > 100 | > 100 | 1.5 (≈ 3.92 µM) | inactive | 3 (≈ 7.84 µM) | > 100 | inactive | > 100 | > 100 | 50 (≈ 131 µM) | 100 (≈ 261 µM) | inactive | > 100
O=C1N/C(=N\c2nc3ccccc3s2)S/C1=C\c1ccccc1Cl | 12 (≈ 32.3 µM) | 12 (≈ 32.3 µM) | > 100 | > 100 | inactive | > 100 | 12 (≈ 32.3 µM) | > 100 | inactive | 12 (≈ 32.3 µM) | 25 (≈ 67.2 µM) | inactive | 12 (≈ 32.3 µM) | 25 (≈ 67.2 µM) | 12 (≈ 32.3 µM) | > 100 | inactive | 12 (≈ 32.3 µM)
O=C1N/C(=N\c2nc3ccccc3s2)S/C1=C\c1cccc([N+](=O)[O-])c1 | 12 (≈ 31.4 µM) | 6 (≈ 15.7 µM) | > 100 | > 100 | inactive | > 100 | 6 (≈ 15.7 µM) | > 100 | inactive | 6 (≈ 15.7 µM) | > 100 | inactive | 6 (≈ 15.7 µM) | 6 (≈ 15.7 µM) | 6 (≈ 15.7 µM) | > 100 | inactive | 12 (≈ 31.4 µM)
O=C1N/C(=N/c2nsc3ccccc23)S/C1=C\c1ccc(Cl)cc1 | 3 (≈ 8.07 µM) | > 100 | 50 (≈ 134 µM) | > 100 | inactive | > 100 | > 100 | > 100 | inactive | 6 (≈ 16.1 µM) | > 100 | inactive | > 100 | > 100 | > 100 | > 100 | inactive | 0.7 (≈ 1.88 µM)
O=C1CS/C(=N\c2nsc3ccccc23)N1 | 50 (≈ 201 µM) | > 100 | > 100 | > 100 | inactive | > 100 | > 100 | 3 (≈ 12 µM) | inactive | > 100 | > 100 | inactive | > 100 | > 100 | > 100 | > 100 | inactive | 100 (≈ 401 µM)
O=C1CSC(Nc2nccs2)=N1 | 50 (≈ 251 µM) | > 100 | – | – | inactive | – | – | 1.5 (≈ 7.53 µM) | inactive | – | – | inactive | – | – | – | – | inactive | –
O=C1N/C(=N/c2nsc3ccccc23)S/C1=C\c1ccccc1Cl | > 100 | > 100 | – | – | inactive | – | – | > 100 | inactive | – | – | inactive | – | – | – | – | inactive | –
COc1cc(/C=C2\S/C(=N\c3nsc4ccccc34)NC2=O)ccc1O | > 100 | > 100 | – | – | inactive | – | – | > 100 | inactive | – | – | inactive | – | – | – | – | inactive | –
O=C1N/C(=N/c2nsc3ccccc23)S/C1=C\c1ccccc1 | > 100 | > 100 | – | – | inactive | – | – | > 100 | inactive | – | – | inactive | – | – | – | – | inactive | –
COc1ccc(/C=C2\S/C(=N\c3nsc4ccccc34)NC2=O)cc1 | > 100 | > 100 | – | – | inactive | – | – | > 100 | inactive | – | – | inactive | – | – | – | – | inactive | –
